ChEMBL document CHEMBL1144747, “(Phenylpiperazinyl-butyl)oxindoles as selective 5-HT7 receptor antagonists” (J Med Chem, 2008)

How the values were obtained:
[1] = Oral bioavailability in rat; assay type: ADME, organism-based; settings: in vivo
[2] = target: T1, 5-hydroxytryptamine receptor 7 (Homo sapiens, UniProt P34969); test: Displacement of [3H]LSD from human recombinant 5HT7 receptor expressed in CHO cells; assay type: cell-based; settings: read-out: Ki
Method in brief: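 Cloned human 5-HT7 receptor from CHO cells, labelled with [3H]LSD; nonspecific binding with 25 µM clozapine. Stopped by filtration on PEI-soaked GF/C filters, then scintillation counting. Ki from two displacement curves of nine concentrations each, run in triplicate.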

[3] = target: T2, 5-hydroxytryptamine receptor 1A (Rattus norvegicus) (UniProt P19327); test: Displacement of [3H]8-OH-DPAT from 5HT1A receptor in rat frontal cortex membrane at 0.1 uM; assay type: cell membranes
T2 sequence (whole entry): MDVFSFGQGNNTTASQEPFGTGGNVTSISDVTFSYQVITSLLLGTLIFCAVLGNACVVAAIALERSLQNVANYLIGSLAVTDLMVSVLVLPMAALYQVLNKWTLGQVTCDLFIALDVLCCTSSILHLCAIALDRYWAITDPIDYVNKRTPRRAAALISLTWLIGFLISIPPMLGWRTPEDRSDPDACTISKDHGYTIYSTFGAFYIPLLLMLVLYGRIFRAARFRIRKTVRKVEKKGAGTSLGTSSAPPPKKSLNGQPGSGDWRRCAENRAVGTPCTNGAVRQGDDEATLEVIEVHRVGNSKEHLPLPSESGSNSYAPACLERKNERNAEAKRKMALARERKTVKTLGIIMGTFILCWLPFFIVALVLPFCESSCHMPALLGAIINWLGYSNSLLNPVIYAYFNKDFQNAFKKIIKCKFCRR
Method in brief: (§1)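 Rat tissue homogenized in 50 mM Tris-HCl pH 7.7, washed by repeated 40000g spins with a 10 min 37 °C incubation. Buffer: Tris-HCl, 6.66 mM CaCl2, 16.66 µM pargyline, 0.166% ascorbate. Labelled with 1.5 nM [3H]8-OH-DPAT, 45 min at 25 °C; nonspecific with 10 µM 5-HT. GF/B filtration, then scintillation counting; percent inhibition.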

[4] = target: T2, 5-hydroxytryptamine receptor 1A (Rattus norvegicus); test: Displacement of [3H]8-OH-DPAT from 5HT1A receptor in rat frontal cortex membrane at 10 nM; assay type: cell membranes; method in brief: as §1
[5] = test system: Rattus norvegicus; test: Anxiolytic activity in ip dosed Wistar rat assessed as number of punished licks for 5 mins by conflict drinking test; assay type: functional; settings: read-out: MED
Method in brief: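 Modified Vogel test in male Wistar rats, 160–180 g, water-deprived 48 h and fasted 24 h. Dosed ip 30 min before test. After a 30 s free-drinking period, 600 µA, 0.6 s shocks came through the spout every 20 licks over 5 min. Punished licks counted; minimal effective dose reported.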

[6] = target: T3, 5-hydroxytryptamine receptor 1A (Rattus norvegicus, UniProt P19327); test: Inhibition of 5HT1A receptor in rat frontal cortex membrane; assay type: cell membranes; method in brief: as §1
T3 sequence (P19327 whole entry): T2 sequence (whole entry)

[7] = target: 5-hydroxytryptamine receptor 2A (Homo sapiens, UniProt P28223); test: Inhibition of 5HT2A receptor
5-hydroxytryptamine receptor 2A, sequence (P28223 whole entry): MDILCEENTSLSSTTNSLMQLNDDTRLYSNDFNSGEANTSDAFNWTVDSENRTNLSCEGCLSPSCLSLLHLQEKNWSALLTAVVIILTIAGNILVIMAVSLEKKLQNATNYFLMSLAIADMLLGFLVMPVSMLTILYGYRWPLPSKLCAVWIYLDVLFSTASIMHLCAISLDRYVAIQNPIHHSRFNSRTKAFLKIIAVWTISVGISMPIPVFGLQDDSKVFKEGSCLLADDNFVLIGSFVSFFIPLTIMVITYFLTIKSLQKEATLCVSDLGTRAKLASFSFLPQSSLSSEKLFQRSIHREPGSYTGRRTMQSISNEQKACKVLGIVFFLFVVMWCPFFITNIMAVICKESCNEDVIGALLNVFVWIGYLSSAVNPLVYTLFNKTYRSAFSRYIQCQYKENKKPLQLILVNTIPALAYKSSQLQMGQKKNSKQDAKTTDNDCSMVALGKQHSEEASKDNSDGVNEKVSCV

[8] = target: T4, 5-hydroxytryptamine receptor 2C (Homo sapiens, UniProt P28335); test: Inhibition of 5HT2C receptor
T4 sequence (P28335 whole entry): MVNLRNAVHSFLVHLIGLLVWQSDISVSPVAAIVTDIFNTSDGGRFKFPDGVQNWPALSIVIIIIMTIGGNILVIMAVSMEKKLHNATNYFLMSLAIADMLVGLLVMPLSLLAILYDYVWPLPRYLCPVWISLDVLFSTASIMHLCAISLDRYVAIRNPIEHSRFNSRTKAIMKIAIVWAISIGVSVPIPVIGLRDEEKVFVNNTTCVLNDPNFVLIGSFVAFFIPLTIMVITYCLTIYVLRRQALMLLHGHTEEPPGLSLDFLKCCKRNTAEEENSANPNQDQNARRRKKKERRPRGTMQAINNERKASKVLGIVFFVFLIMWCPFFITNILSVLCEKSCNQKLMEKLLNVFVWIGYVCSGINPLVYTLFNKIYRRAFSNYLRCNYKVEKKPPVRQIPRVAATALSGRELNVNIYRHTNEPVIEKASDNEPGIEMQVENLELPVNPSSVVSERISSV

[9] = target: 5-hydroxytryptamine receptor 6 (Homo sapiens, UniProt P50406); test: Inhibition of 5HT6 receptor
5-hydroxytryptamine receptor 6, sequence (P50406 whole entry): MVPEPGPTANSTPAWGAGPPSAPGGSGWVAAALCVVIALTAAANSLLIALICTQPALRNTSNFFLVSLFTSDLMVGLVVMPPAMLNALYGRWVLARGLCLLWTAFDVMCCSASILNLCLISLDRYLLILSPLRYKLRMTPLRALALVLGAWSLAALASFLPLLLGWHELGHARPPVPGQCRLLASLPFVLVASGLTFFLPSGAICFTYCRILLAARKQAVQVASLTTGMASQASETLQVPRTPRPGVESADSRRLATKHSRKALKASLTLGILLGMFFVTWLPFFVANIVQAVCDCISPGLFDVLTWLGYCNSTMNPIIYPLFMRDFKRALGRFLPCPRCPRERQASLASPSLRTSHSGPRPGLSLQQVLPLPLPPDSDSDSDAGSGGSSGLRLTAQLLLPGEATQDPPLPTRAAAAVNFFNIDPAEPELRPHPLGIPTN

[10] = target: T5, Alpha-1A adrenergic receptor (Homo sapiens, UniProt P35348); test: Inhibition of adrenergic alpha-1 receptor
T5 sequence (P35348 whole entry): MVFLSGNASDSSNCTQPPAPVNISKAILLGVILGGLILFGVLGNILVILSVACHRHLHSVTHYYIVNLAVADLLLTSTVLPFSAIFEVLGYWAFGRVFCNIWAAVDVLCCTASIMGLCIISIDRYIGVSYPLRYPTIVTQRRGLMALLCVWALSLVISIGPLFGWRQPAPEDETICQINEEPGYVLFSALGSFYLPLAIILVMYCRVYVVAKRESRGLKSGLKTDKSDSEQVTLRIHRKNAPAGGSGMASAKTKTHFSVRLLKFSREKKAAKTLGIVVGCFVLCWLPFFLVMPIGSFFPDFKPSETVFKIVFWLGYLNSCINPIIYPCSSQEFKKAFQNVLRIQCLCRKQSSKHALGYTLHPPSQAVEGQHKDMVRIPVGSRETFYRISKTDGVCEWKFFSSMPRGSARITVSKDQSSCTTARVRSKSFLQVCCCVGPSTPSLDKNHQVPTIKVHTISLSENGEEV

[11] = target: D(1A) dopamine receptor (Homo sapiens, UniProt P21728); test: Inhibition of dopamine D1 receptor
D(1A) dopamine receptor, sequence (P21728 whole entry): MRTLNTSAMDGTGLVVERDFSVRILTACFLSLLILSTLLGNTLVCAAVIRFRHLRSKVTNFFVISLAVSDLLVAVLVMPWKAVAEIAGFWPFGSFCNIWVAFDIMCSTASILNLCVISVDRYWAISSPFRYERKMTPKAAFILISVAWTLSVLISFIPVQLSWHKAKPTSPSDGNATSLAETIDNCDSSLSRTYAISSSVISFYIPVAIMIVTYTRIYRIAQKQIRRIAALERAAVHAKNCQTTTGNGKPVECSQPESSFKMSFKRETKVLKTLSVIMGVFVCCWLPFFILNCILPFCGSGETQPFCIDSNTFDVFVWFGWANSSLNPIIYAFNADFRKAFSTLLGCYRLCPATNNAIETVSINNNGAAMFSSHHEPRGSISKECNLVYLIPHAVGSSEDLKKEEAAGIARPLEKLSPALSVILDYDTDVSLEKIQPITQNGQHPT

[12] = target: D(2) dopamine receptor (Homo sapiens, UniProt P14416); test: Inhibition of dopamine D2 receptor
D(2) dopamine receptor, sequence (P14416 whole entry): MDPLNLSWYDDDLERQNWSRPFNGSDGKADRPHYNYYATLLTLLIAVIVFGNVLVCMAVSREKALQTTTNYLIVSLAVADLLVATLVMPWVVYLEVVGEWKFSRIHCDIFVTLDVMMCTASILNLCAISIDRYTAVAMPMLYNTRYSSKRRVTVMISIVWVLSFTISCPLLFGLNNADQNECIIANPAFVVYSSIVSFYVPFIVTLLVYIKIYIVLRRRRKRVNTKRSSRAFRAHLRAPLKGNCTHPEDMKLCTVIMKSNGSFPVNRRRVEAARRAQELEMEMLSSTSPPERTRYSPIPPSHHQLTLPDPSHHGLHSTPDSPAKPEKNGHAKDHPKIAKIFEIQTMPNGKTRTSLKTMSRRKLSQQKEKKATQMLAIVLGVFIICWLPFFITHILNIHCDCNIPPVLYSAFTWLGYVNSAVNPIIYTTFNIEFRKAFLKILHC

[13] = target: T1, 5-hydroxytryptamine receptor 7; test: Antagonist activity at human 5HT7A receptor expressed in CHO cells assessed as inhibition of […]-induced cAMP elevation at 10 nM administered before […] challenge; assay type: functional, cell-based; design: scale not given: the % may be the effect or the level left
Method in brief: (§2)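 CHO cells stably expressing human 5-HT7A, cultured in F12:DMEM with 5% FCS, seeded 24 h ahead. Compounds from 1 mM DMSO stock (final DMSO 0.1%) preincubated 10 min, then 20 min with 10 nM 5-CT at 37 °C. Cells lysed, cAMP by EIA, normalized to BCA protein. The 5-CT-induced level is taken as 100%; six independent experiments.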

[14] = target: T1, 5-hydroxytryptamine receptor 7; test: Antagonist activity at human 5HT7A receptor expressed in CHO cells assessed as inhibition of […]-induced cAMP elevation at 1 uM; assay type: functional, cell-based; design: scale not given: the % may be the effect or the level left; method in brief: as §2
[15] = test system: Mus musculus; test: Anxiolytic activity in ip dosed NMRI mouse assessed as behavioral activity for 5 mins by light dark assay; assay type: functional; settings: read-out: MED
Method in brief: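 Male NMRI mice, 25–33 g, kept in a dark room and dosed ip 30 min before test, then placed in the centre of the lit area. Over 5 min, time in each area, transitions, and horizontal and vertical activity were recorded. Minimal effective dose by one-way ANOVA with Duncan's test.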

T1 sequence (P34969 whole entry): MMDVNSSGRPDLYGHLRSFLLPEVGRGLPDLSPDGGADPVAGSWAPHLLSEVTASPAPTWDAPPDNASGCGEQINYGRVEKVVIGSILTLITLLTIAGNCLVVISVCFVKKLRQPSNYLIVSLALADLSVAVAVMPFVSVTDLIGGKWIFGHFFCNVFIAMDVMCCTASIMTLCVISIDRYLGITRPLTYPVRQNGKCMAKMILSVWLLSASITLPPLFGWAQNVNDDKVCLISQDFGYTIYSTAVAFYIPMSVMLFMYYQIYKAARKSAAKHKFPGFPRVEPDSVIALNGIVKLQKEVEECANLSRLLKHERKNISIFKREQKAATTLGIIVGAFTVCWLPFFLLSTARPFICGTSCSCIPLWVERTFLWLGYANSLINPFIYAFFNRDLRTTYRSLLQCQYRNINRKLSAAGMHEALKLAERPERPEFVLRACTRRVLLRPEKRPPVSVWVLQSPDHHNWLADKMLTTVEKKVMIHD

SMILES	bioavailability [1] [%]	Ki [2] [nM]	Activity [3] [%]	Activity [4] [%]	minimal effective dose [5] [mg/kg]	Ki [6] [nM]	Ki [7] [nM]	Ki [8] [nM]	Ki [9] [nM]	Ki [10] [nM]	Ki [11] [nM]	Ki [12] [nM]	Activity [13] [%]	Activity [14] [%]	minimal effective dose [15] [mg/kg]
O=C1Nc2ccc(Cl)c3c2C1(CCCCN1CC=C(c2ccc(Cl)cc2)CC1)CCC3 (stereo not given)	18	–	–	–	–	–	–	–	–	–	–	–	–	–	–
O=C1Nc2ccc(F)cc2C1CCCCN1CCN(c2ccccc2)CC1 (stereo not given)	–	44	33	5	< 10	150	55	1500	1800	20	1900	330	40	> 95	–
O=C1Nc2ccccc2C1CCCCN1CCN(c2ccc(Cl)cc2)CC1 (stereo not given)	–	7	10	–	< 2.5	1800	17.5	690	580	42	2400	960	80	> 95	< 1
CCC1(CCCCN2CCN(c3ccc(Cl)cc3)CC2)C(=O)Nc2cc(F)ccc21 (stereo not given)	–	0.79	9	0	> 20	1610	19.4	358	187	71.3	3360	950	–	> 95	> 10
